ROMK mod = modulators of human ROMK potassium channel; P48048; Tet-inducible ROMK, thallium flux fluorescence; actives lie on both sides; B-score at 10 µM; 2% of 130,000 active;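 active = signal ratio slope over the read window, or its plate-corrected B-score, at least 3 SD from the plate mean, either direction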;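 also: B-score of the F/F0 ratio slope over 7 to 12 s after thallium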
Target sequence (P48048 whole entry, looked up): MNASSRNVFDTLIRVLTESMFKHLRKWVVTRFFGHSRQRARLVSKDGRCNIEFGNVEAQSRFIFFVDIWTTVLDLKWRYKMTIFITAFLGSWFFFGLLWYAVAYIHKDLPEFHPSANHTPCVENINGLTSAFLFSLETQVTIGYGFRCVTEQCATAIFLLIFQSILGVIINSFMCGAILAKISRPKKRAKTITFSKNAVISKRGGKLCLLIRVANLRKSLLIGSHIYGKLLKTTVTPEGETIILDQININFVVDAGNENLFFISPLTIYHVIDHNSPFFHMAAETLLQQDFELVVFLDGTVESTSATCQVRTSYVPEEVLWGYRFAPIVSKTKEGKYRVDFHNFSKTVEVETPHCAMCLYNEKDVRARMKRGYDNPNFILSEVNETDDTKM
Biofilm kill mix = mixtures killing C. albicans biofilm; 0.02% of 120,000 active; C. albicans biofilm persisters + clotrimazole, fluorescence viability; primary screen in compound mixtures of four per well; inhibition, % at 7.6 µM; AID 1242;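 active = inhibition above 30.3% in the primary screen of four-compound pools, then above 30% when the compound was retested; inconclusive = passed the primary limit but could not be retested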;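 also: compounds exposed to preformed 24 h biofilms for 48 h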
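Test system: C. albicans biofilms. Buffer or medium: RPMI/MOPS medium, pH 7.0. Timing: 48 h compound exposure at 37 °C. Technique: Alamar Blue fluorescence. Evaluation: percent inhibition of biofilm viability.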
ROMK hit retest = retested hit modulating human ROMK potassium channel. shares compounds with ROMK mod. ROMK thallium flux, fluorescence ratio; hits give low values. normalized thallium flux (F/F0 slope) at 10 µM. 54% of 3,000 active. AID 1917;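 active = Flux at 10 µM at least 3 SD below or above vehicle control mean in one or both replicates; inconclusive = no clear call, values can overlap the other calls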
A number is an active result; 0 = inactive; ? = inconclusive; - = no result shown. This is one part of a sample in which hits are shown more often than they occur.

SMILES	ROMK mod	Biofilm kill mix	ROMK hit retest
CCn1c(C)cs/c1=N\C(=S)Nc1ccccc1C	3.23	0	0
COc1ccc(NC(=O)c2cc3c(-c4ccc(OC)c(OC)c4)nn(C)c3s2)cc1OC	0	-	-
O=c1cc(-c2ccccc2F)oc2ccccc12	0	0	-
CCn1c(SCC(=O)N/N=C(/C)c2ccncc2)nc2ccccc21	-	0	-
COc1ccccc1-c1cc(C(F)(F)F)nc(S(C)(=O)=O)n1	-3.9	-	0.06
CC(=O)N1CCN(c2cc(N3CCCC3)c(F)cc2[N+](=O)[O-])CC1	0	0	-
O=S(=O)(c1ccccc1)c1nc(Nc2cccc(O)c2)sc1Cl	0	0	-
Cc1ccc(-c2cc(C(=O)N3CCCc4ccccc43)no2)cc1	0	0	-
Oc1ccc2cc(Br)ccc2c1CN1CCCC1	0	0	0.064
CC1=NOC(=O)/C1=C\c1ccc(-c2ccccc2Br)o1	-8.7	0	0.062
COc1cccc(Cn2c(=S)[nH]c3ccc(N4CCOCC4)cc3c2=O)c1	0	-	-
CCCCSCCCNC(=O)Nc1ccc(CC)cc1	0	0	-
O=C(Nc1nc2ccc(F)cc2s1)c1cccs1	0	0	-
Cc1cc(C)nc(SCC(=O)N/N=C/c2cc(C)n(-c3ccccc3C)c2C)n1	6.6	0	0.12
Cc1cc(C)c(NC(N)=S)c(C)c1	0	0	-
CC1=C(C(=O)OCc2ccccc2)C(c2ccsc2)C(C#N)=C(N)O1 (configuration not stated)	0	0	-
COc1ccc(CNc2ccc(C)c(C)c2)cc1	0	0	-
COC(=O)c1c(NC(NC(=O)c2ccccc2)(C(F)(F)F)C(F)(F)F)sc2c1CCN(C)C2	0	0	-
CCOC(=O)C1(CCOc2ccccc2)CCN(Cc2ccc(C)o2)CC1	-4.5	0	0.067
O=C(NNC(=O)c1cc([N+](=O)[O-])ccc1Cl)c1cccs1	0	0	-
CCOC(=O)c1c(C)n(C)c2ccc(OC)c(NC(=O)CN3CCC(C(=O)OCC)CC3)c12	-	0	-
O=C(CN1CCN(c2ccccc2O)CC1)Nc1cccnc1Cl	0	0	-
O=C1C(=O)N(C2CCCC2)C(=O)N1Cc1c(F)cccc1Cl	0	0	-
[O-]/[N+](=C\c1ccncc1)c1ccccc1	-	-	0
CCNC(=O)C/C(C)=N/NC(=O)C(=O)Nc1ccc(CC)cc1	0	0	-
SMILES	ROMK mod	Biofilm kill mix	ROMK hit retest
COc1ccc(/C=N/NC(=O)c2cccc(OC(F)(F)C(F)F)c2)cc1O	1.8	0	0
O=C(Nc1ccc(Cl)cc1)N1CCN(c2ccccc2)CC1	-	0	-
Cc1c(Cl)ccc2c(C(=O)NC(C)c3ccncc3)cc(-c3ccncc3)nc12 (configuration not stated)	0	0	-
CC(=O)Nc1c(NC(=O)CC#N)[nH]c2c(c1=O)c(=O)n(C)c(=O)n2C	0	0	-
O=C(Nc1cccnc1)c1cc(-c2cccs2)on1	0	-	-
O=C(COC(=O)c1ccc(Cl)nc1)c1ccc2c(c1)OCCO2	-2.2	0	0
COc1ccc(O)c(C(=O)C2c3ccccc3C(=O)N2c2ccc(C)cc2)c1 (configuration not stated)	-	0	-
COc1ccc(OCC(O)Cn2c(=N)n(Cc3ccccc3)c3ccccc32)cc1 (configuration not stated)	-7	-	0.048
Cc1ccc(C)c(-n2c3nc(=O)n(C)c(=O)c-3cc3ccccc32)c1	0	0	-
Cc1cccc(C)c1NC(=O)CS(=O)CC(=O)NCC1OCCc2ccccc21 (configuration not stated)	0	0	-
O=C(COC(=O)c1ccc(S(=O)(=O)Nc2ccccc2)cc1)NCCC1=CCCCC1	-	0	-
O=C(Cn1ncc2c3ccccc3n(Cc3ccc(F)cc3)c2c1=O)N1CCN(c2ncccn2)CC1	-2.9	-	0.067
Fc1cccc(Cc2noc(CN3CCC(c4ccncc4)CC3)n2)c1	0	0	-
Cc1cccc(OCC(O)Cn2c(=N)n(CCN3CCCCC3)c3ccccc32)c1 (configuration not stated)	-7.6	-	0.049
COCCNC(=S)N/N=C1\CC(C)CC(C)(C)C1 (configuration not stated)	0	0	-
CCCOc1ccc(N2CC(C(=O)NCCc3ccc(OC)c(OC)c3)CC2=O)cc1 (configuration not stated)	0	0	-
CCOc1cc(CNc2ccc3c(c2)OCCO3)cc(Br)c1OC	4.9	-	0
CC[C@H](C)[C@H](NC(N)=O)C(=O)Nc1ccc(NC(C)=O)cc1	-	0	0
CCCNC(=O)Cn1cnc2sc(C(=O)NCCN(CC)CC)c(C)c2c1=O	0	-	-
CCC(C(=O)O)n1nc(-c2ccccc2)c2cc(Cl)ccc21 (configuration not stated)	0	0	-
CCc1ccccc1NC1=CC(=O)CC(C)(C)C1	0	0	-
CC(CC(=O)O)Nc1ccccc1O (configuration not stated)	0	0	0
Cc1ccc(C2CC(=O)NC(SCc3ccccc3)=C2C#N)cc1 (configuration not stated)	-	0	0.066
CCCCCOc1ccc(Br)cc1CSC(=N)N	-	0	0.042
CCc1ccc(/C=C2\SC(N3CCCC3)=NC2=O)cc1	0	0	-
SMILES	ROMK mod	Biofilm kill mix	ROMK hit retest
O=C(Nc1cc(S(=O)(=O)N2CCOCC2)ccc1O)c1ccc(NS(=O)(=O)c2ccc(Cl)s2)cc1	0	0	-
CC(C)CCNC(=O)NC(=O)COC(=O)CNC(=O)C1CCCCC1	0	0	-
COC(=O)C(C)N1CCC(=O)c2ccccc2S1(=O)=O (configuration not stated)	-	0	-
O=C(OCC(=O)N1CCCC1=O)C1COc2ccccc2O1 (configuration not stated)	0	0	-
CC(=O)NCCn1c(SCc2cccc([N+](=O)[O-])c2)nc2ccccc2c1=O	0	0	-
CC(C)N1C/C(=C/c2cccnc2)C(=O)/C(=C/c2cccnc2)C1	0	0	-
O=C(CSc1nc2ccsc2c(=O)n1Cc1ccccc1)NCC1CCCO1 (configuration not stated)	0	0	-
CCOC(=O)C1=C(C)OC(N)=C(C#N)C1c1cccs1 (configuration not stated)	0	0	-
O=C(Nc1nc(-c2cc3ccccc3oc2=O)cs1)c1ccc(Br)o1	0	-	-
Cc1cccc(N2C(=O)/C(=C\c3ccc(C(=O)O)cc3)c3ccccc3C2=O)c1	-6.4	0	0.046
O=C(Cc1ccsc1)Nc1ccc(S(=O)(=O)C(F)F)cc1	0	0	-
CCSc1nnc(NC(=O)C(C(F)(F)F)C(F)(F)F)s1	0	-	-
N#C/C(=C\c1cccnc1)C(=O)Nc1ccc(C(=O)O)cc1	0	0	-
COc1ccc(S(=O)(=O)N[C@H](C(=O)O)C(C)C)cc1	0	-	-
CCN1C(=O)S/C(=C/c2c(OCc3ccc(C(=O)O)cc3)ccc3ccccc23)C1=O	3.9	0	0
C/C=C\C(=O)Nc1cccc(C2=NOC3(C2)C[C@@H](C(N)=O)N(C(=O)c2ccc(OC)cc2)C3)c1 (some centres not stated)	-	0	-
O=c1cc(-c2ccccc2[N+](=O)[O-])oc2ccccc12	2.38	0	0
Cc1ccc(-c2nc3c(c(=O)[nH]c(=O)n3Cc3ccccc3)n2C)s1	0	0	-
O=C1N/C(=C/c2ccc(N3CCOCC3)o2)C(=O)N1c1ccccc1	-3.45	0	0.0486
O=C(O)CCC(=O)NNC(=O)CCC1CCCCC1	0	0	-
COC(=O)c1cc(C)[nH]c2c(C)cc3nc4ccccc4c3c12	-	0	-

Screens as filed in PubChem.
